The text below walks through data of article PMC6661244 (Investigative Radiology, 2019).

Data set [1] can be described thus: Metabolism: HPLC analysis of plasma and urine samples. It counts as in vivo. The conditions noted are these: Beagle dogs, 0.2 mmol Gd/kg IV. The essentials:
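Urine and plasma from Beagle dogs given a 153Gd-labelled test compound (0.2 mmol Gd/kg IV) were analysed by radio-HPLC. Separation used a C18 column at 4°C, with detection by a flow scintillation analyser.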

Data set [2] can be described thus: Nuclear magnetic relaxation dispersion. It counts as physicochemical.
Data set [3] is classed as physicochemical. The conditions noted are these: 2.5 mM GBCA and ZnCl2, phosphate buffer pH 7, 335 mM, 37°C, 0.47 T, up to 5 days.
Data set [4] in a line: Osmolality. The note with it: 0.5-M solution; Guerbet measurements. In kind it is physicochemical. The essentials:
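Vapour-pressure osmometry on a 0.5 M solution, triplicate readings. The osmometer was calibrated before each use with 100, 290 and 1000 mOsm/kg H2O standards.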

Data set [5] is described as follows: Viscosity. It counts as physicochemical. The conditions noted are these: 0.5 M. Put shortly: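 Cone-and-plate rotational rheometry (60 mm, 2° cone) on a 0.5 M solution at 37°C. Shear rate was recorded at applied stresses of 1–5 Pa, and viscosity was taken from the slope of stress versus shear rate.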
Data set [6] has as its system hepatic colorectal metastases. The conditions noted are these: rats, 0.1 mmol Gd/kg intravenously, 9.4 T, compared with gadobutrol; cited from earlier work.

Entries after “also recorded” stand apart in the source; their conditions may differ.

As to `O=C(CCC(C(=O)[O-])N1CCN(C(CCC(=O)NCC(O)CO)C(=O)[O-])Cc2cccc(n2)CN(C(CCC(=O)NCC(O)CO)C(=O)[O-])CC1)NCC(O)CO.[Gd+3]` (centres unmarked) [Gadopiclenol, gadolinium chelate of 2,2′,2″-(3,6,9-triaza-1(2,6)-pyridinacyclodecaphane-3,6,9-triyl)tris(5-((2,3-dihydroxypropyl)amino)-5-oxopentanoic acid)], in data set [1], the “Metabolites in plasma and urine samples (HPLC)” value is “No metabolites were found; also recorded: only unchanged gadopiclenol”. Besides, the “Relaxivity r1 at 37°C” value in data set [2] (3 T, in human serum, extrapolated from NMRD profiles) is 11.6 mM⁻¹ s⁻¹. For the same molecule, the “r1 relaxivity (NMRD profile)” value in data set [2] (300 MHz, ie, 7 T field, water, 37°C) stood at 10.68 mM⁻¹ s⁻¹. In data set [3], the “r1(t)/r1(t0) ratio over time in the presence of Zn^2+ and phosphate” value is “remained constant”. The “Osmolality at 37°C at marketed concentration” value in data set [4] was found to be 843 mOsm/kg H2O. For the same molecule, the “Viscosity at 37°C” value in data set [5] is 7.6 mPa·s. Besides, the Lesion enhancement entry in data set [6] is “significantly better lesions enhancement”.
With `CNC[C@H](O)[C@@H](O)[C@H](O)[C@H](O)CO.O=C([O-])CN1CCN(CC(=O)[O-])CCN(CC(=O)O)CCN(CC(=O)[O-])CC1.[Gd+3]` [Gadoterate (Meglumine Salt), reference compound], in data set [3], the “r1(t)/r1(t0) ratio over time in the presence of Zn^2+ and phosphate” value is recorded as “remained constant”.
